ABCG2 block = blocks JC-1 efflux by human ABCG2 transporter. Q9UNQ0. IgMXP3 cells, flow cytometry. inhibition, % at 6.6 µM. 190,000 tested, 0.1% active;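 active means inhibition above 80%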;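 further: 0% = DMSO and 100% = nicardipine control wells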
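Test system: IgMXP3 (ABCG2) plus far-red-tagged CCRF-Adr (ABCB1) cells / Amount: 3 million cells/mL in well / Reagent: JC-1 transporter substrate / Timing: 10 min compound exposure, 25 °C / Signal: flow cytometry, 530 nm JC-1 signal / Read-out: percent efflux inhibition, scaled nicardipine 100% to DMSO 0% / Benchmarks: nicardipine as high control, DMSO as low control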
ROMK primary = human ROMK K+ channel modulation, primary screen; B-score at 10 µM; AID 1918; Tet-inducible ROMK, thallium flux fluorescence; actives lie on both sides; P48048; 130,000 tested, 2% active;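 active means signal ratio slope over the read window, or its plate-corrected B-score, at least 3 SD from the plate mean, either direction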;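 further: B-score of the F/F0 ratio slope over 7 to 12 s after thallium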
Target sequence (P48048 whole entry, looked up): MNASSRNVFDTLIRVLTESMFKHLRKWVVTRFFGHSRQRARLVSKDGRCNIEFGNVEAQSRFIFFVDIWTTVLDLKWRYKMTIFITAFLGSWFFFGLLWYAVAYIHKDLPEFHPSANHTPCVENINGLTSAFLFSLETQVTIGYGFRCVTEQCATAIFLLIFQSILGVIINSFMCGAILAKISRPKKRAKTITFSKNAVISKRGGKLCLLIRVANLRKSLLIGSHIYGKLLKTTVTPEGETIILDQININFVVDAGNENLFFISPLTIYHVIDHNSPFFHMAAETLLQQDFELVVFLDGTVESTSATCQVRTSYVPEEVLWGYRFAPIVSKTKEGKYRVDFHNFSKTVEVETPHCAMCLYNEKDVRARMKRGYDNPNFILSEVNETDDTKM
Insulin prom up = MIN6 insulin promoter up-regulation. MIN6 insulin promoter-GFP reporter, high-content imaging; stronger effect = higher value. z-score at 5 µM. 190,000 tested, 0.3% active. AID 1625;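 active means z-score above 3 at 5 µM with at least 500 cells counted in the well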
SDO1 yeast rescue = sdo1-depleted yeast growth rescue. S. cerevisiae sdo1-depleted JHY4D growth rescue, OD600 30 h; stronger effect = higher value; pdr5 snq2 efflux-pump mutant strain. z-score at 10 µM. 140,000 tested, 0.21% active;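 active means z-score above 3 at both the 24 hr and the 30 hr optical density reads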;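 further: z-score against mean and SD of all compound wells on the same plate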
ABCB1 inh = inhibitors of human ABCB1 transporter, ABCG2 counter-screen; inhibition, % at 6.6 µM; 190,000 tested, 0.067% active; P08183; AID 1326; CCRF-Adr cells, JC-1 efflux, flow cytometry; in the data active means inhibition above about 40%;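 further: 0% = vehicle and 100% = reference inhibitor; higher value means more JC-1 retained so stronger ABCB1 efflux block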
Autophagy mod = modulators of autophagy; calls only at 10 µM (by protocol); MEF GFP-LC3 puncta imaging; test concentration mostly 10 µM; 190,000 tested, 0.98% active; AID 463193;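 active means percentage of spot-positive cells more than 3 SD above its plate mean, without a fluorescence outlier flag or 80% toxicity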;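 further: spot-positive cell cutoff set from DMSO-treated cells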
Starred values were filed as active, the others as inactive; i = inactive; ? = inconclusive; . = no result given; + = active, no number. Sampled rows, rich in hits. Any-hit rate of the full collection: about 2.3%.

SMILES	ABCG2 block	ROMK primary	Insulin prom up	SDO1 yeast rescue	ABCB1 inh	Autophagy mod
COc1cc(CNCc2ccccn2)ccc1OCc1ccc(Cl)cc1	22.9	.	-0.87	0.39	2.3	i
CCCCN(CC)CCCNC(=S)Nc1ccc2nc(N3CCN(C)CC3)cc(C)c2c1	-0.4	0.0794	1.23	.	-0.3	+
CC/S(=N\S(=O)(=O)c1ccc(C)cc1)c1ccccc1 (stereo not drawn)	.	.	0.41	.	.	.
CSc1nc(=S)n(Cc2ccccc2)c(C)c1C(C)=O	2.2	0.959	-0.06	-0.49	0.4	+
Nc1ccccc1SC1CC(=O)N(c2ccccc2Cl)C1=O (stereo not drawn)	.	.	-0.09	.	.	.
CC(C)(C)C(=O)Cn1ncc(Br)c(Br)c1=O	0.0	1.01	?	.	-0.7	i
CCCN1C(=O)/C(=C/c2c(N3CCNC(=O)C3CC(=O)OC)nc3c(C)cccn3c2=O)SC1=S (stereo not drawn)	.	.	6.46*	.	.	.
CC(C)Oc1ccc(/C=N/NC(=O)C(CSCc2ccccc2)NC(=O)c2ccc([N+](=O)[O-])cc2)cc1 (stereo not drawn)	-4.9	.	.	-1.65	-0.2	+
Cc1cc(-c2cccs2)c2c(N)c(C(=O)c3ccc4c(c3)OCO4)sc2n1	-0.4	.	4.7*	-0.91	0.7	+
CN(C)CCCN(C(=O)c1ccco1)c1nc2ccc(Br)cc2s1	5.7	-0.0252	0.62	.	0.7	i
COc1ccc(-n2nnnc2-c2cccc(OC)c2)cc1	1.9	.	0.04	-0.86	0.3	+
CCOCCCNC(=O)c1c[nH]c2ccc(OCC)cc2c1=O	.	0.393	-2.11	.	.	.
CNC(=O)COC(=O)c1cc(SC)ccc1Cl	13.3	0.34	0.25	.	2.2	+
CC(CC(=O)Nc1ncc([N+](=O)[O-])s1)c1ccccc1 (stereo not drawn)	5.3	-4.35*	-0.32	.	0.4	i
Cc1c(C(=O)N/N=C/C(C)C)[nH]c2c([N+](=O)[O-])cccc12	1.1	-0.00577	0.17	0.14	-1.0	i
N#CCc1c(C#N)c(N)nc(N2CCCC(CO)C2)c1C#N (stereo not drawn)	0.7	-2.5	0.87	.	0.6	+
Cc1ccc(C)c(-c2[nH]ncc2CN2CCCC(CO)(Cc3ccccc3C)C2)c1 (stereo not drawn)	0.8	.	-1.37	.	1.4	i
O=C(C1=C[C@@H](C2CCCCC2)C[C@@H](OCc2ccc(CO)cc2)O1)N1CCN(Cc2ccccc2)CC1	12.5	.	-0.13	.	1.7	i
N#C/C(=C\c1ccc(N2CCCCC2)o1)C(N)=O	3.1	.	.	.	0.1	i
CNc1ccccc1C(=O)OCC(C)=O	-5.9	0.0496	0.22	0.52	0.6	i
O=C(COC(=O)C1CC2C=CC1C2)NCc1ccc(F)cc1 (stereo not drawn)	1.4	-0.997	.	-0.53	0.2	i
COc1cccc(OCCn2cc(/C=N/NC(=O)c3ccncc3)c3ccccc32)c1	12.9	.	-0.06	-0.25	2.3	+
CCC(C)(C#CCN1CCCCC1)OC(C)=O (stereo not drawn)	-1.2	0.626	0.66	.	0.0	i
O=C(NCc1ccccn1)Nc1cccc(NC(=O)NCc2ccccn2)c1	2.0	0.292	0.3	0.6	0.7	i
CN1C/C(=C/c2cccnc2)C(=O)/C(=C/c2cccnc2)C1	-1.9	-3.5*	-2.61	-2.14	0.0	i
SMILES	ABCG2 block	ROMK primary	Insulin prom up	SDO1 yeast rescue	ABCB1 inh	Autophagy mod
N=c1ccn2c(n1)OC1C(O)C(CO)OC12 (stereo not drawn)	.	0.297	.	.	.	.
CCSc1nnc(NC(=O)C(C)(C(F)(F)F)C(F)(F)F)s1	5.5	-2.99	.	-0.34	1.2	i
Cc1ccc2c(CC(=O)O)coc2c1	-0.7	.	-1.08	-0.07	-0.1	i
O=C(N/N=C/c1c(O)n(Cc2ccccc2)c(=O)c2ccccc12)c1cccnc1	-3.0	-4.45*	0.67	.	-0.1	i
COc1cccc(NC(=O)Cn2c(-c3cncs3)nc3ccccc32)c1	4.0	.	5.27*	0.1	1.7	i
Cc1ccc(CSc2nnc(-c3ccncc3)o2)c(C)c1	5.1	-0.529	-0.11	.	-0.1	i
O=C(NC(=S)Nc1ccc(O)cc1)c1ccccc1Cl	0.6	-1.35e-05	-0.16	.	-0.3	i
CCNc1nc(OC)nc(N2CCC(Cc3ccccc3)CC2)n1	5.5	.	0.34	0.49	0.5	i
CSc1nc(-c2ccccc2)[nH]c(=S)c1C(C)=O	-0.1	4.73*	1.13	-0.68	0.3	i
Cc1cc2occ(CC(=O)NC3=NCCS3)c2cc1C(C)C	9.6	-0.307	.	-1.34	0.9	+
CN(C)S(=O)(=O)c1cccc(N2C(=O)CC3(CCCCC3)CC2=O)c1	22.4	0.232	-0.18	.	1.1	i
CCCN(CCC)CCCNC(=S)Nc1ccc2nc(N3CCCC3)cc(C)c2c1	0.5	-0.362	-0.61	.	-0.2	i
O=C1CN(C(=O)c2cc3ccccc3oc2=O)C(c2ccc(F)cc2)c2cc(Br)ccc2N1 (stereo not drawn)	1.1	0.0231	0.76	-0.64	2.1	+
Cc1ccc(C(=O)N2CCN3C(=O)c4ccccc4C23c2ccc(Cl)cc2)cc1 (stereo not drawn)	1.9	-0.16	-0.62	-1.32	1.5	+
COCCNC(=O)CN(C(=O)c1ccc(N2CCCC2)nc1)c1ccccc1	5.1	-0.156	-0.09	.	0.5	+
Cc1cc(C)c2c(N)c(C(=O)c3ccc(Cl)cc3)sc2n1	-14.8	1.03	-1.1	-0.79	-4.1	i
COc1ccc(C(=O)c2sc3nc(C)cc(-c4cccs4)c3c2N)cc1	-7.5	.	2.67	0.28	1.1	+
Cc1ccc(NC(=O)COC(=O)[C@H](C)NC(N)=O)c(C)c1	0.8	0.0163	-0.08	.	1.3	i
C/C(=N\NC(=O)c1ccc(O)cc1)c1ccc2c(c1)Nc1ccccc1S2	9.9	.	-0.84	-0.06	-0.3	i
Cc1ccc(-n2c(-c3ccncc3)n[nH]c2=S)c(C)c1	0.6	1.32	-0.31	.	-0.2	i
CN1CCN(CCCNC(=O)c2cc3c(-c4ccc(Cl)cc4)nn(C)c3s2)CC1	5.3	.	-1.33	-0.19	0.8	+
COC(=O)c1ccc(C(NC(=O)c2cccnc2)NC(=O)c2cccnc2)cc1	6.2	0.382	-0.49	.	1.3	+
COc1ccc(Nc2ncccc2C(=O)Nc2ccccc2)cc1	6.7	-0.139	1.06	-0.51	0.7	+
O=C(NC(=S)Nc1cccnc1)c1cc2ccccc2o1	7.5	3.48*	-0.16	-0.18	.	i
Nc1c(C(=O)O)sc2nc(-c3ccccc3)cc(-c3ccccc3)c12	.	0.719	4.64*	.	.	.
Cc1cnc(N)c2c(=O)oc3ccccc3c12	2.9	.	-0.74	-0.57	0.4	i
CC(NC(=O)c1ccc(C23CC4CC(CC(C4)C2)C3)cc1)C(=O)O (stereo not drawn)	1.4	.	0.48	.	0.7	i
